The values that follow come from PMC9727797 (Molecular Biology of the Cell, 2022).

The test concerns the target T1, K560, a truncated form of kinesin-1 (Homo sapiens, UniProt P33176).
T1 sequence (P33176 1-560 limits assumed): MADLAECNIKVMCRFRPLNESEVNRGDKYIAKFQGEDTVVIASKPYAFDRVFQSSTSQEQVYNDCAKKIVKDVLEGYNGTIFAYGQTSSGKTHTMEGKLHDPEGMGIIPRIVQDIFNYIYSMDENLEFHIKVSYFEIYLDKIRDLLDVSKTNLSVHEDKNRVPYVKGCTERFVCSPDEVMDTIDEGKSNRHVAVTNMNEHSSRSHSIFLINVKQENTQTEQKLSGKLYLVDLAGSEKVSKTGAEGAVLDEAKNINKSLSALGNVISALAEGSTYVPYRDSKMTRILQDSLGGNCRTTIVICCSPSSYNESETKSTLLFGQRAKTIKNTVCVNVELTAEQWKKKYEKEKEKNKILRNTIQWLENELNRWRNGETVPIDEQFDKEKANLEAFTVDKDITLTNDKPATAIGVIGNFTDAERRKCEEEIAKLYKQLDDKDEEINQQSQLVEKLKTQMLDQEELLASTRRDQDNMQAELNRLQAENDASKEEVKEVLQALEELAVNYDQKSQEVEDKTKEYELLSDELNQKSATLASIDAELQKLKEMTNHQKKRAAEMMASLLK
Kind of test: Microtubule gliding assay, K560. The class given is biochemical. The conditions noted are these: 24 µM Munesib-1 or 100 µM Fift-IN. A digest of the protocol: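 Gliding assays with other motors used His6-Eg5, His6-EGFP-HSET or K560 (truncated kinesin-1), with test compound at 24 µM or 100 µM. Frames were captured every 5 s for 1 min at 100×. Velocity was the distance travelled in 1 min, from ≥15 microtubules at each of three locations (n ≥ 50 per slide).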

Regarding `COC(=O)c1ccc2c(c1)N(C)S(=O)(=O)c1cnc(SC)nc1-2` [Munesib-1, Methyl 6-methyl-2-(methylthio)-6H-benzo[c]pyrimido[4,5-e][1,2]thiazine-8-carboxylate 5,5-dioxide], the “inhibition of microtubule gliding, K560” value was “neither substantially inhibited”.
